Measured values as given in ChEMBL document CHEMBL5712898, “H3K27me1 is essential for MMP-9-dependent H3N-terminal tail proteolysis during osteoclastogenesis” (Epigenetics Chromatin, 2018).
Calls of active or inactive are those of the source. No cut-off for these calls is given here.

Legend:
[1] = system: Osteoclast; assay: Inhibition of EZH1/2 in M-CSF/RANKL-induced OCP cells (unknown origin) assessed as reduction in H3K27me2 level at 2 uM cultured for 0, 1, 3, and 5 days with RANKL by Western blot analysis; conditions: Homo sapiens, time 5.0 day
[2] = system: Osteoclast; assay: Inhibition of EZH1/2 in M-CSF/RANKL-induced OCP cells (unknown origin) assessed as reduction in H3NT proteolysis at 2 uM cultured for 0, 1, 3, and 5 days with RANKL by Western blot analysis; conditions: Homo sapiens, time 5.0 day
[3] = system: Osteoclast; assay: Inhibition of EZH1/2 in M-CSF/RANKL-induced OCP cells (unknown origin) assessed as reduction in H3K27me3 level at 2 uM cultured for 0, 1, 3, and 5 days with RANKL by Western blot analysis; conditions: Homo sapiens, time 5.0 day
[4] = target: Matrix metalloproteinase-9 (Homo sapiens) (UniProt P14780); assay: Inhibition of MMP-9 in M-CSF/RANKL-induced OCP cells (unknown origin) assessed as reduction in Xpr1 mRNA expression at 10 nM cultured for 3 days with RANKL by RT-qPCR analysis; assay type: cell-based; conditions: Osteoclast, time 3.0 day
Chain of Matrix metalloproteinase-9 (Homo sapiens) (P14780 whole entry): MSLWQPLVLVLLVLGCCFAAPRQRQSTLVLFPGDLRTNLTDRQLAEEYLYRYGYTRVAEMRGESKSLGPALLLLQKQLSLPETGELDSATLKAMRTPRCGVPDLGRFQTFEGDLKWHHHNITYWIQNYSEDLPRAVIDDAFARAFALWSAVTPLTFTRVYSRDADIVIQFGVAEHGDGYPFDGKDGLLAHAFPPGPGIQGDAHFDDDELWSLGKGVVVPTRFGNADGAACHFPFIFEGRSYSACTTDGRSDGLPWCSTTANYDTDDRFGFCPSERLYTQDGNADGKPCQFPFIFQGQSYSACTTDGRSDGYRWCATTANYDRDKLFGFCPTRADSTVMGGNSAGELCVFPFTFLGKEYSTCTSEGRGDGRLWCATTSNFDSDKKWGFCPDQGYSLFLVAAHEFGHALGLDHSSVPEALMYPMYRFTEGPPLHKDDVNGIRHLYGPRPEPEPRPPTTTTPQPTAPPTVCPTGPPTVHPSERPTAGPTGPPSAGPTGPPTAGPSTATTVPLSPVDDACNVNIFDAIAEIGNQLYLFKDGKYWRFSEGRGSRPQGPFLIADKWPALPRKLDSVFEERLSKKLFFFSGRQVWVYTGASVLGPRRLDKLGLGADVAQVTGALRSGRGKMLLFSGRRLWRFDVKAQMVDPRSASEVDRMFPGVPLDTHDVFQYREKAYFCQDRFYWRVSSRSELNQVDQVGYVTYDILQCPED
Procedure, shortened: (§1)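 OCP cells were induced for 3 days with 30 ng/ml M-CSF and 50 ng/ml RANKL, with BIX01294 (1.5 µM) and/or MMP-9 inhibitor I (10 nM) added to the medium. Nfatc1, Lif and Xpr1 transcripts were quantified by RT-qPCR as fold change. Data are given as mean ± SD.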

[5] = target: Matrix metalloproteinase-9 (Homo sapiens) (UniProt P14780); assay: Inhibition of MMP-9 in M-CSF/RANKL-induced OCP cells (unknown origin) assessed as reduction in accumulation of G9a in the P and CR region of Xpr1 gene at 10 nM cultured for 3 days with RANKL by ChIPac-qPCR analysis; assay type: cell-based; conditions: Osteoclast, time 3.0 day
[6] = target: Matrix metalloproteinase-9 (Homo sapiens) (UniProt P14780); assay: Inhibition of MMP-9 in M-CSF/RANKL-induced OCP cells (unknown origin) assessed as reduction in accumulation of G9a in the CR region of Lif gene at 10 nM cultured for 3 days with RANKL by ChIPac-qPCR analysis; assay type: cell-based; conditions: Osteoclast, time 3.0 day
[7] = target: Matrix metalloproteinase-9 (Homo sapiens) (UniProt P14780); assay: Inhibition of MMP-9 in M-CSF/RANKL-induced OCP cells (unknown origin) assessed as reduction in accumulation of H3K27me1 in the P and CR region of Xpr1 gene at 10 nM cultured for 3 days with RANKL by ChIPac-qPCR analysis; assay type: cell-based; conditions: Osteoclast, time 3.0 day
Procedure, shortened: (§2)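 Cells were 3-day RANKL-induced OCP cultures (30 ng/ml M-CSF, 50 ng/ml RANKL) with inhibitor in the medium. Chromatin was fixed with […], acetylated with 20 mM acetic anhydride, and immunoprecipitated; crosslinks were reversed overnight at 65 °C. Occupancy was measured by qPCR at the Nfatc1 promoter, the Lif coding region and the Xpr1 promoter plus coding region. Data are given as mean ± SD.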

[8] = target: Matrix metalloproteinase-9 (Homo sapiens) (UniProt P14780); assay: Inhibition of MMP-9 in M-CSF/RANKL-induced OCP cells (unknown origin) assessed as reduction in H3NT proteolysis at 10 nM co-treated with 1.5 uM BIX01294 cultured for 0, 1, 3, and 5 days with RANKL by Western blot analysis; assay type: cell-based; conditions: Osteoclast, time 5.0 day
Procedure, shortened: (§3)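 Osteoclast precursor cells cultured with 30 ng/ml M-CSF plus 50 ng/ml RANKL for 0, 1, 3 or 5 days, with BIX01294 (1.5 µM) and/or MMP-9 inhibitor I (10 nM) in the medium. Nuclei were isolated in HEPES pH 7.4 sucrose buffer with 0.2% Triton X-100, and chromatin was extracted in EDTA/EGTA buffer. Cleaved H3 was detected as a faster-migrating band on Western blot with H3 C-terminal antibody.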

[9] = target: Matrix metalloproteinase-9 (Homo sapiens) (UniProt P14780); assay: Inhibition of MMP-9 in M-CSF/RANKL-induced OCP cells (unknown origin) assessed as reduction in TRAP-positive cells at 10 nM co-treated with 1.5 uM BIX01294 cultured for 0, 1, 3, and 5 days with RANKL by light microscopic analysis; assay type: cell-based; conditions: Osteoclast, time 5.0 day
Procedure, shortened: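 OCP cells were differentiated with 30 ng/ml M-CSF and 50 ng/ml RANKL, with media carrying BIX01294 (1.5 µM) and/or MMP-9 inhibitor I (10 nM). On days 0, 1, 3 and 5 cells were formaldehyde-fixed and stained for tartrate-resistant acid phosphatase with an acid phosphatase leukocyte kit. TRAP-positive cells with three or more nuclei were counted as osteoclasts under a light microscope.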

[10] = target: Matrix metalloproteinase-9 (Homo sapiens) (UniProt P14780); assay: Inhibition of MMP-9 in M-CSF/RANKL-induced OCP cells (unknown origin) assessed as reduction in accumulation of H3K27me1 in the P region of Nfatc1 gene at 10 nM cultured for 3 days with RANKL by ChIPac-qPCR analysis; assay type: cell-based; conditions: Osteoclast, time 3.0 day
Procedure, shortened: as §2

[11] = target: Matrix metalloproteinase-9 (Homo sapiens) (UniProt P14780); assay: Inhibition of MMP-9 in M-CSF/RANKL-induced OCP cells (unknown origin) assessed as reduction in Lif mRNA expression at 10 nM co-treated with BIX01294 cultured for 3 days with RANKL by RT-qPCR analysis; assay type: cell-based; conditions: Osteoclast, time 3.0 day
Procedure, shortened: as §1

[12] = target: Matrix metalloproteinase-9 (Homo sapiens) (UniProt P14780); assay: Inhibition of MMP-9 in M-CSF/RANKL-induced OCP cells (unknown origin) assessed as reduction in Lif mRNA expression at 10 nM cultured for 3 days with RANKL by RT-qPCR analysis; assay type: cell-based; conditions: Osteoclast, time 3.0 day
Procedure, shortened: as §1

[13] = target: Matrix metalloproteinase-9 (Homo sapiens) (UniProt P14780); assay: Inhibition of MMP-9 in M-CSF/RANKL-induced OCP cells (unknown origin) assessed as reduction in H3NT proteolysis at 10 nM cultured for 0, 1, 3, and 5 days with RANKL by Western blot analysis; assay type: cell-based; conditions: Osteoclast, time 5.0 day
Procedure, shortened: as §3

[14] = target: Matrix metalloproteinase-9 (Homo sapiens) (UniProt P14780); assay: Inhibition of MMP-9 in M-CSF/RANKL-induced OCP cells (unknown origin) assessed as reduction in Nfatc1 mRNA expression at 10 nM co-treated with BIX01294 cultured for 3 days with RANKL by RT-qPCR analysis; assay type: cell-based; conditions: Osteoclast, time 3.0 day
Procedure, shortened: as §1

[15] = target: Matrix metalloproteinase-9 (Homo sapiens) (UniProt P14780); assay: Inhibition of MMP-9 in M-CSF/RANKL-induced OCP cells (unknown origin) assessed as reduction in accumulation of H3K27me1 in the CR region of Lif gene at 10 nM cultured for 3 days with RANKL by ChIPac-qPCR analysis; assay type: cell-based; conditions: Osteoclast, time 3.0 day
Procedure, shortened: as §2

[16] = target: Matrix metalloproteinase-9 (Homo sapiens) (UniProt P14780); assay: Inhibition of MMP-9 in M-CSF/RANKL-induced OCP cells (unknown origin) assessed as reduction in accumulation of G9a in the P region of Nfatc1 gene at 10 nM cultured for 3 days with RANKL by ChIPac-qPCR analysis; assay type: cell-based; conditions: Osteoclast, time 3.0 day
[17] = target: Matrix metalloproteinase-9 (Homo sapiens) (UniProt P14780); assay: Inhibition of MMP-9 in M-CSF/RANKL-induced OCP cells (unknown origin) assessed as reduction in Xpr1 mRNA expression at 10 nM co-treated with BIX01294 cultured for 3 days with RANKL by RT-qPCR analysis; assay type: cell-based; conditions: Osteoclast, time 3.0 day
Procedure, shortened: as §1

[18] = target: Matrix metalloproteinase-9 (Homo sapiens) (UniProt P14780); assay: Inhibition of MMP-9 in M-CSF/RANKL-induced OCP cells (unknown origin) assessed as reduction in Nfatc1 mRNA expression at 10 nM cultured for 3 days with RANKL by RT-qPCR analysis; assay type: cell-based; conditions: Osteoclast, time 3.0 day
Procedure, shortened: as §1

| Compound | inhibition [1] | inhibition [2] | inhibition [3] | inhibition [4] | inhibition [5] | inhibition [6] | inhibition [7] | inhibition [8] | inhibition [9] | inhibition [10] | inhibition [11] | inhibition [12] | inhibition [13] | inhibition [14] | inhibition [15] | inhibition [16] | inhibition [17] | inhibition [18] |
| --- | --- | --- | --- | --- | --- | --- | --- | --- | --- | --- | --- | --- | --- | --- | --- | --- | --- | --- |
| CCCc1cc(C)[nH]c(=O)c1CNC(=O)c1cc(-c2ccc(N3CCN(C(C)C)CC3)nc2)cc2c1cnn2C(C)C | Active | inactive | Active | – | – | – | – | – | – | – | – | – | – | – | – | – | – | – |
| CCN(CC)Cc1cc(C)c(N(Cc2ccccc2)S(=O)(=O)c2ccc(OC)cc2)c(C(=O)NO)c1 | – | – | – | Active | inactive | inactive | inactive | Active | Active | inactive | Active | Active | Active | Active | inactive | inactive | Active | Active |
